Measured values reported in ChEMBL document CHEMBL4229363, “Design and synthesis of aryloxypropanolamine as β3-adrenergic receptor antagonist in cancer and lipolysis” (Eur J Med Chem, 2018).
The source made the active and inactive calls. The rule behind the calls is not given here.

Key:
[1] = molecular target: Beta-1 adrenergic receptor (Homo sapiens, UniProt P08588); test: Antagonist activity at human beta1 adrenergic receptor expressed in HEK293 cells co-expressing Galpha16 assessed as inhibition of isoproterenol-induced intercellular calcium mobilization pre-incubated for 10 mins before isoproterenol addition by Fluo-4AM dye-based fluorescence assay; format: functional, cell-based; details: read-out: EC50 (the source's name)
Chain of Beta-1 adrenergic receptor (P08588 whole entry): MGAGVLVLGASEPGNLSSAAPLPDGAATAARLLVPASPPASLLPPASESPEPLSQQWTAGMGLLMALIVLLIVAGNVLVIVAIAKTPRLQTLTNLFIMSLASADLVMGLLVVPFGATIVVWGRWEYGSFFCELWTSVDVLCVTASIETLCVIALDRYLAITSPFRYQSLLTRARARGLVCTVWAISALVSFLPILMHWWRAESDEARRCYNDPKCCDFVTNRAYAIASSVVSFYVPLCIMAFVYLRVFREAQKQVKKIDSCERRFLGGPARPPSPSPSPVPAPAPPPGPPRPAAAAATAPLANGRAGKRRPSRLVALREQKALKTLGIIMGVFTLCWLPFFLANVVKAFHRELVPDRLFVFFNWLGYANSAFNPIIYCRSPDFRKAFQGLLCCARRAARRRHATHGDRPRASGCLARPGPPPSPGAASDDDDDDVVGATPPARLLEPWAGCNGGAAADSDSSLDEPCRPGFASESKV
Procedure, shortened: (§1)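 HEK293 cells stably co-expressing Gα16 and human β1, β2 or β3 receptor, seeded 24 h. Loaded with 2.00 µmol/L Fluo-4 AM in HBSS (BSA, glucose, 250 µmol/L sulfinpyrazone, pH 7.4) for 45 min at 37 °C. Compounds added for 10 min at room temperature, then isoproterenol dispensed. Calcium fluorescence read at ex 485/em 525 nm. IC50 taken from dose-response curves.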

[2] = molecular target: T1, Beta-3 adrenergic receptor (Homo sapiens, UniProt P13945); test: (§2) Antagonist activity at human beta3 adrenergic receptor expressed in HEK293 cells co-expressing Galpha16 assessed as inhibition of isoproterenol-induced intercellular calcium mobilization pre-incubated for 10 mins before isoproterenol addition by Fluo-4AM dye-based fluorescence assay; format: functional, cell-based; details: read-out: EC50 (the source's name); procedure, shortened: as §1
Target sequence in this assay (P13945 whole entry): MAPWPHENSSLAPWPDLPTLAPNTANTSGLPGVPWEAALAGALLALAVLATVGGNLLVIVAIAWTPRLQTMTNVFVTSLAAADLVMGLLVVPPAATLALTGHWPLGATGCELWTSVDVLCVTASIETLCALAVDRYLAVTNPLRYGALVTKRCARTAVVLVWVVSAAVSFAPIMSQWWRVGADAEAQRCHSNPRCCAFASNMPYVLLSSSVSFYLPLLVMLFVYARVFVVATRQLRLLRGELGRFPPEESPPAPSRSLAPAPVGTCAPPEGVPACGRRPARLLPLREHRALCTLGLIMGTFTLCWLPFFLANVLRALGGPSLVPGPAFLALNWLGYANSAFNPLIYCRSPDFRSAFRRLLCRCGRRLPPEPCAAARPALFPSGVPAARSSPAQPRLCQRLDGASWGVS

[3] = molecular target: Beta-2 adrenergic receptor (Homo sapiens, UniProt P07550); test: Antagonist activity at human beta2 adrenergic receptor expressed in HEK293 cells co-expressing Galpha16 assessed as inhibition of isoproterenol-induced intercellular calcium mobilization pre-incubated for 10 mins before isoproterenol addition by Fluo-4AM dye-based fluorescence assay; format: functional, cell-based; details: read-out: EC50 (the source's name); procedure, shortened: as §1
Chain of Beta-2 adrenergic receptor (P07550 whole entry): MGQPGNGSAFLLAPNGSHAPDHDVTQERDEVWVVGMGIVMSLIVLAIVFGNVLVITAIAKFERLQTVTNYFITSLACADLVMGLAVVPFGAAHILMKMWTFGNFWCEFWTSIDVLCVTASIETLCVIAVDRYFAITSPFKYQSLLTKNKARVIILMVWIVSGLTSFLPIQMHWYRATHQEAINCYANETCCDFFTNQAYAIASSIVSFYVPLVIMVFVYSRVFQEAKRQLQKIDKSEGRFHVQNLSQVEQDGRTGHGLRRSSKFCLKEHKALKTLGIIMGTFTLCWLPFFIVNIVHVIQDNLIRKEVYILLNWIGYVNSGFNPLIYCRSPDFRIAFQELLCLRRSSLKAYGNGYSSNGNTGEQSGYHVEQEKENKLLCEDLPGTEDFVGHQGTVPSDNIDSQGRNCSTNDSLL

[4] = molecular target: Beta-3 adrenergic receptor (Mus musculus) (UniProt P25962); test: Antagonist activity at beta3 adrenergic receptor in mouse 3T3L1 cells assessed as inhibition of isoproterenol-induced lipolysis by measuring glycerol accumulation after 2 hrs; format: functional, cell-based
Chain of Beta-3 adrenergic receptor (Mus musculus) (P25962 whole entry): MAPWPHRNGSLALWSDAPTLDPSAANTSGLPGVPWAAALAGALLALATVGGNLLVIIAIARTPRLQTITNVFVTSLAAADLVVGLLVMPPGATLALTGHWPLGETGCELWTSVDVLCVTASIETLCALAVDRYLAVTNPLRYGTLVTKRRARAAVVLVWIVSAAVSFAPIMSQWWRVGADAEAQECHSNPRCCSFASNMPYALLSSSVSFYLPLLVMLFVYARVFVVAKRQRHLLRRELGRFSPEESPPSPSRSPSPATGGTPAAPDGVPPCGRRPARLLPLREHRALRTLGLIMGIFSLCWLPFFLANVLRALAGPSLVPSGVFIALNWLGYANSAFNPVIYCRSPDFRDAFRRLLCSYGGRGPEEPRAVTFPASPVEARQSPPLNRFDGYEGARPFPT
Procedure, shortened: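 3T3-L1 preadipocytes were grown on gelatin to confluence, then differentiated with 10 µg/ml insulin, 1 µM dexamethasone and 0.5 mM IBMX for 48 hr, followed by insulin alone for 48 hr. Mature adipocytes were washed and given phenol red-free DMEM with 2% fatty acid-free BSA and 1 µM isoproterenol ± antagonist for 2 hr. Glycerol in cleared medium was read by kit at 550 nm. Mean ± SE, three independent experiments.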

Homo sapiens [5] = species: Homo sapiens; test: Selectivity ratio of EC50 for displacement of [125I]iodocyanopindolol for human beta1 adrenergic receptor expressed in CHO dhfr cell membranes to EC50 for displacement of [125I]iodocyanopindolol from human beta3 adrenergic receptor expressed in CHO dhfr cell membranes
Homo sapiens [6] = species: Homo sapiens; test: Selectivity ratio of EC50 for displacement of [125I]iodocyanopindolol for human beta2 adrenergic receptor expressed in CHO dhfr cell membranes to EC50 for displacement of [125I]iodocyanopindolol from human beta3 adrenergic receptor expressed in CHO dhfr cell membranes
Mus musculus [7] = test: Antilipolytic activity against mouse C26 cells xenografted in BALB/c mouse assessed as reduction in lipolysis of body fat by measuring glycerol content in serum at 2.5 mg/kg, ip dosed daily for 13 days; format: functional, organism-based
[8] = molecular target: T1, Beta-3 adrenergic receptor; test: as §2, with “Potency index, ratio of EC50 for L-748,337 to EC50 for test compound for antagonist” for “Antagonist”; format: functional, cell-based
Target sequence in this assay (P13945 whole entry, looked up): as the sequence (P13945 whole entry) above

Homo sapiens [9] = species: Homo sapiens; test: Selectivity index, ratio of EC50 for human beta1 adrenergic receptor to EC50 for human beta3 adrenergic receptor
Mus musculus [10] = test: Antitumor activity against mouse C26 cells xenografted in BALB/c mouse assessed as decrease in tumor volume at 2.5 mg/kg, ip dosed daily for 13 days; format: functional, organism-based
Mus musculus [11] = test: Inhibition of tumor-induced body weight loss in BALB/c mouse xenografted with mouse C26 cells assessed as reduction in body weight at 2.5 mg/kg, ip dosed daily for 13 days (reference value: 8.3%); format: functional; set-up: scale not given: the % may be the effect or the level left
Homo sapiens [12] = species: Homo sapiens; test: Selectivity index, ratio of EC50 for human beta2 adrenergic receptor to EC50 for human beta3 adrenergic receptor

Structure (SMILES) | IC50 [1] | IC50 [2] | IC50 [3] | further results
CCc1ccccc1OC[C@@H](O)CNCCc1ccc(NC(=O)c2ccccc2)cc1 | 124 nM | 7.7 nM | 294 nM | 
CC(=O)NCc1cccc(OC[C@@H](O)CNCCc2ccc(NC(=O)Nc3ccccc3)cc2)c1 | 12700 nM | 4.7 nM | 9840 nM | 
O=C(NCCc1ccccc1)Nc1ccc(CCNC[C@H](O)COc2cccc3[nH]ccc23)cc1 |  | 2.15 nM |  | inhibition [4]: Active
COC(=O)Nc1cccc(NC(=O)Nc2ccc(CCNC[C@H](O)COc3cccc4[nH]ccc34)cc2)c1 |  | 1.65 nM |  | 
CC(=O)NCc1cccc(OC[C@@H](O)CNCCc2ccc(NS(=O)(=O)c3ccccc3)cc2)c1 |  |  |  | Ratio EC50 (Homo sapiens [5]): > 90; Ratio EC50 (Homo sapiens [6]): 45; inhibition [4]: Active
O=C(Nc1ccc(CCNC[C@H](O)COc2cccc3[nH]ccc23)cc1)Nc1ccccc1F |  | 3.58 nM |  | 
CC(=O)NCc1cccc(OC[C@@H](O)CNCCc2ccc(NC(=O)Cc3ccccc3)cc2)c1 | 6200 nM | 4.58 nM | 15900 nM | 
CCc1ccccc1OC[C@@H](O)CNCCc1ccc(NC(=O)Nc2ccccc2)cc1 | 426 nM | 55.5 nM | 1420 nM | 
CCc1ccccc1OC[C@@H](O)CNCCc1ccc(NS(=O)(=O)c2ccccc2)cc1 | 299 nM | 11.1 nM | 954 nM | 
CC(C)NC(=O)Nc1ccc(CCNC[C@H](O)COc2cccc3[nH]ccc23)cc1 |  | 1.03 nM |  | inhibition [4]: Active
O=S(=O)(Nc1ccc(CCNC[C@H](O)COc2cccc3[nH]ccc23)cc1)c1ccccc1 | 14.8 nM | 2.09 nM | 353 nM | 
O=C(Nc1ccc(CCNC[C@H](O)COc2cccc3[nH]ccc23)cc1)c1ccccc1 | 36 nM | 1.42 nM | 118 nM | 
O=C(Cc1ccccc1)Nc1ccc(CCNC[C@H](O)COc2cccc3[nH]ccc23)cc1 | 7.64 nM | 1.09 nM | 83.1 nM | 
COC(=O)Nc1ccc(NC(=O)Nc2ccc(CCNC[C@H](O)COc3cccc4[nH]ccc34)cc2)cc1 |  | 1.42 nM |  | inhibition [4]: Active
COC(=O)Nc1ccccc1NC(=O)Nc1ccc(CCNC[C@H](O)COc2cccc3[nH]ccc23)cc1 |  | 2.62 nM |  | 
COc1cccc(NC(=O)Nc2ccc(CCNC[C@H](O)COc3cccc4[nH]ccc34)cc2)c1 |  | 4.62 nM |  | 
CCCCCC(=O)Nc1ccccc1NC(=O)Nc1ccc(CCNC[C@H](O)COc2cccc3[nH]ccc23)cc1 |  | 2.08 nM |  | 
O=C(Nc1ccc(CCNC[C@H](O)COc2cccc3[nH]ccc23)cc1)NC1CCCCC1 |  | 2.89 nM |  | inhibition [4]: Active
O=C(Nc1ccc(CCNC[C@H](O)COc2cccc3[nH]ccc23)cc1)Nc1cccc(F)c1 |  | 2.93 nM |  | 
O=C(Nc1ccc(F)cc1)Nc1ccc(CCNC[C@H](O)COc2cccc3[nH]ccc23)cc1 |  | 2.49 nM |  | inhibition [4]: Active
COc1ccc(NC(=O)Nc2ccc(CCNC[C@H](O)COc3cccc4[nH]ccc34)cc2)cc1 |  | 1.49 nM |  | inhibition [4]: Active
COc1ccccc1NC(=O)Nc1ccc(CCNC[C@H](O)COc2cccc3[nH]ccc23)cc1 |  | 8.44 nM |  | 
CCCCCC(=O)Nc1cccc(NC(=O)Nc2ccc(CCNC[C@H](O)COc3cccc4[nH]ccc34)cc2)c1 |  | 1.78 nM |  | 
CC(=O)NCc1cccc(OC[C@@H](O)CNCCc2ccc(NS(=O)(=O)Nc3ccccc3)cc2)c1 | 224 nM | 3.41 nM | 8430 nM | 
CCc1ccccc1OC[C@@H](O)CNCCc1ccc(NC(=O)Cc2ccccc2)cc1 | 36.8 nM | 8.68 nM | 281 nM | 
CC(=O)NCc1cccc(OC[C@@H](O)CNCCc2ccc(NC(=O)c3ccccc3)cc2)c1 | 100000 nM | 7.81 nM | 6060 nM | 
O=C(Nc1ccccc1)Nc1ccc(CCNC[C@H](O)COc2cccc3[nH]ccc23)cc1 | 2.88 nM | 0.512 nM | 52.2 nM | Activity (Mus musculus [7]): Active; Ratio EC50 [8]: 23; Ratio EC50 (Homo sapiens [9]): 6; Activity (Mus musculus [10]): Active; Activity (Mus musculus [11]): 4.6%; inhibition [4]: Active; Ratio EC50 (Homo sapiens [12]): 100
CCCCCC(=O)Nc1ccc(NC(=O)Nc2ccc(CCNC[C@H](O)COc3cccc4[nH]ccc34)cc2)cc1 |  | 10.4 nM |  | 
